Laboratory results from ChEMBL document CHEMBL1122520, “Potential antitumor agents. 43. Synthesis and biological activity of dibasic 9-aminoacridine-4-carboxamides, a new class of antitumor agent” (J Med Chem, 1984).

species on record: Mus musculus; experiment: Percentage increase in lifespan of treated animals over that of animals injected with tumor (10e6 P388 leukemia cells), at the optimal dose of 20 mg/(kg day); assay type: functional; conditions: not given

Structure (SMILES)	ILS
CCCCNc1c2ccccc2nc2c(C(=O)NCCN(C)C)cccc12	70%
NCCNC(=O)c1cccc2c(N)c3ccccc3nc12	71%
Nc1c2ccccc2nc2c(C(=O)NCCNCCO)cccc12	73%

test system: not listed separately; experiment: Logarithmic association constant determined by ethidium displacement from DNA co-polymers (adenine & thymine); conditions: not given
Method in brief: (§1)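 Binding constants derived from ethidium displacement from synthetic DNA copolymers, assuming competitive binding.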

Structure (SMILES)	Log K
Nc1c2ccccc2nc2c(C(=O)NCCN3CCCCC3)cccc12	7.12
CCNc1c2ccccc2nc2c(C(=O)NCCN(C)C)cccc12	7.14
Nc1c2ccccc2nc2c(C(=O)NCCc3ccccn3)cccc12	6.94
CN(C)CCCNC(=O)c1cccc2c(N)c3ccccc3nc12	7.51
CNc1c2ccccc2nc2c(C(=O)NCCN(C)C)cccc12	7.17
Nc1c2ccccc2nc2c(C(=O)NCCN3CCOCC3)cccc12	7.29
CCCCNc1c2ccccc2nc2c(C(=O)NCCN(C)C)cccc12	7.1
CCCNc1c2ccccc2nc2c(C(=O)NCCN(C)C)cccc12	7.23
NCCNC(=O)c1cccc2c(N)c3ccccc3nc12	7.36
COCCNc1c2ccccc2nc2c(C(=O)NCCN(C)C)cccc12	6.73
CN(C)CCNC(=O)c1ccc2c(N)c3ccccc3nc2c1	7.18
Nc1c2ccccc2nc2c(C(=O)NCCNCCO)cccc12	7.34

test system: not listed separately; experiment: Lipophilicity (Rm) (RP-TLC); assay type: physicochemical; conditions: not given

Structure (SMILES)	Rm
Nc1c2ccccc2nc2c(C(=O)NCCN3CCCCC3)cccc12	-0.7
CCNc1c2ccccc2nc2c(C(=O)NCCN(C)C)cccc12	-0.88
Nc1c2ccccc2nc2c(C(=O)NCCc3ccccn3)cccc12	-0.57
CN(C)CCCNC(=O)c1cccc2c(N)c3ccccc3nc12	-0.93
CNc1c2ccccc2nc2c(C(=O)NCCN(C)C)cccc12	-1.11
Nc1c2ccccc2nc2c(C(=O)NCCN3CCOCC3)cccc12	-1
CCCCNc1c2ccccc2nc2c(C(=O)NCCN(C)C)cccc12	-0.34
CCCNc1c2ccccc2nc2c(C(=O)NCCN(C)C)cccc12	-0.57
NCCNC(=O)c1cccc2c(N)c3ccccc3nc12	-1.18
COCCNc1c2ccccc2nc2c(C(=O)NCCN(C)C)cccc12	-0.76
CN(C)CCNC(=O)c1ccc2c(N)c3ccccc3nc2c1	-1.06
Nc1c2ccccc2nc2c(C(=O)NCCNCCO)cccc12	-1.06

species on record: Mus musculus; experiment: Percentage increase in lifespan of treated animals over that of animals injected with tumor (10e6 P388 leukemia cells), at the optimal dose of 40 mg/(kg day); g=No activity (ILS < 20%); assay type: functional, organism-based; conditions: not given

Structure (SMILES)	ILS
Nc1c2ccccc2nc2c(C(=O)NCCc3ccccn3)cccc12	No activity (ILS <20%)

test system: HCT-8; experiment: Concentration required for 50% reduction of counted HCT-8 cells upon exposure for a period of 70h; assay type: functional; conditions: Homo sapiens, HCT-8, 70 h; read-out: ID50 (the source's name)
Method in brief: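 HCT-8 human colon adenocarcinoma cells grown in Alpha MEM with glutamine for 2 days before drug addition. Drug exposure for 70 h per table footnote, with 4-day incubation stated in methods. Trypsinized cells counted electronically. ID50 = nM concentration reducing counted cells to 50% of controls.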

Structure (SMILES)	IC50
Nc1c2ccccc2nc2c(C(=O)NCCN3CCCCC3)cccc12	380 nM
CCNc1c2ccccc2nc2c(C(=O)NCCN(C)C)cccc12	188 nM
Nc1c2ccccc2nc2c(C(=O)NCCc3ccccn3)cccc12	3200 nM
CN(C)CCCNC(=O)c1cccc2c(N)c3ccccc3nc12	520 nM
CNc1c2ccccc2nc2c(C(=O)NCCN(C)C)cccc12	125 nM
Nc1c2ccccc2nc2c(C(=O)NCCN3CCOCC3)cccc12	2000 nM
CCCCNc1c2ccccc2nc2c(C(=O)NCCN(C)C)cccc12	150 nM
CCCNc1c2ccccc2nc2c(C(=O)NCCN(C)C)cccc12	203 nM
NCCNC(=O)c1cccc2c(N)c3ccccc3nc12	1500 nM
COCCNc1c2ccccc2nc2c(C(=O)NCCN(C)C)cccc12	400 nM
CN(C)CCNC(=O)c1ccc2c(N)c3ccccc3nc2c1	> 5000 nM
Nc1c2ccccc2nc2c(C(=O)NCCNCCO)cccc12	1600 nM

test system: Mus musculus; experiment: Percentage increase in lifespan of treated animals over that of animals injected with tumor (10e6 P388 leukemia cells), at the optimal dose of 50 mg/kg day); g=No activity (ILS < 20%); assay type: functional, organism-based; design: dose 50 mg/kg; conditions: not given

Structure (SMILES)	ILS
CN(C)CCCNC(=O)c1cccc2c(N)c3ccccc3nc12	No activity (ILS <20%)

test system: L1210; experiment: Concentration required for 50% reduction of counted L1210 cells upon exposure for a period of 70h; assay type: functional; conditions: Mus musculus, L1210, 70 h; read-out: ID50 (the source's name)
Method in brief: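 L1210 leukemia cells cultured with drug for 70 h, then counted. ID50 taken as the nanomolar concentration reducing cell count to 50% of untreated controls.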

Structure (SMILES)	IC50
Nc1c2ccccc2nc2c(C(=O)NCCN3CCCCC3)cccc12	102 nM
CCNc1c2ccccc2nc2c(C(=O)NCCN(C)C)cccc12	94 nM
Nc1c2ccccc2nc2c(C(=O)NCCc3ccccn3)cccc12	1900 nM
CN(C)CCCNC(=O)c1cccc2c(N)c3ccccc3nc12	157 nM
CNc1c2ccccc2nc2c(C(=O)NCCN(C)C)cccc12	15 nM
Nc1c2ccccc2nc2c(C(=O)NCCN3CCOCC3)cccc12	1020 nM
CCCCNc1c2ccccc2nc2c(C(=O)NCCN(C)C)cccc12	41 nM
CCCNc1c2ccccc2nc2c(C(=O)NCCN(C)C)cccc12	46 nM
NCCNC(=O)c1cccc2c(N)c3ccccc3nc12	414 nM
COCCNc1c2ccccc2nc2c(C(=O)NCCN(C)C)cccc12	85 nM
CN(C)CCNC(=O)c1ccc2c(N)c3ccccc3nc2c1	> 2000 nM
Nc1c2ccccc2nc2c(C(=O)NCCNCCO)cccc12	77 nM

species on record: Mus musculus; experiment: Percentage increase in lifespan of treated animals over that of animals injected with tumor (10e6 P388 leukemia cells), at the optimal dose of 13.3 mg/(kg day); assay type: functional; conditions: not given

Structure (SMILES)	ILS
CCCNc1c2ccccc2nc2c(C(=O)NCCN(C)C)cccc12	64%
COCCNc1c2ccccc2nc2c(C(=O)NCCN(C)C)cccc12	47%

test system: not listed separately; experiment: pKa value for the side-chain cationic center; assay type: physicochemical; conditions: not given

Structure (SMILES)	pKa
Nc1c2ccccc2nc2c(C(=O)NCCN3CCCCC3)cccc12	8.9
Nc1c2ccccc2nc2c(C(=O)NCCc3ccccn3)cccc12	5.9
Nc1c2ccccc2nc2c(C(=O)NCCN3CCOCC3)cccc12	6.7
NCCNC(=O)c1cccc2c(N)c3ccccc3nc12	9.1
Nc1c2ccccc2nc2c(C(=O)NCCNCCO)cccc12	8.5

species on record: Mus musculus; experiment: Percentage increase in lifespan of treated animals over that of animals injected with tumor (10e6 P388 leukemia cells), at the optimal dose of 30 mg/(kg day); g=No activity (ILS < 20%); assay type: functional, organism-based; conditions: not given

Structure (SMILES)	ILS
Nc1c2ccccc2nc2c(C(=O)NCCN3CCOCC3)cccc12	No activity (ILS <20%)

species on record: Mus musculus; experiment: Percentage increase in lifespan of treated animals over that of animals injected with tumor (10e6 P388 leukemia cells), at the optimal dose of 2.6 mg/(kg day); assay type: functional; conditions: not given

Structure (SMILES)	ILS
Nc1c2ccccc2nc2c(C(=O)NCCN3CCCCC3)cccc12	33%

species on record: Mus musculus; experiment: Percentage increase in lifespan of treated animals over that of animals injected with tumor (10e6 P388 leukemia cells), at the optimal dose of 8.9 mg/(kg day); assay type: functional; conditions: not given

Structure (SMILES)	ILS
CCNc1c2ccccc2nc2c(C(=O)NCCN(C)C)cccc12	30%

test system: not listed separately; experiment: Logarithmic association constant determined by ethidium displacement from DNA co-polymers (G + C); conditions: not given; method in brief: as §1

Structure (SMILES)	Log K
Nc1c2ccccc2nc2c(C(=O)NCCN3CCCCC3)cccc12	7.1
CCNc1c2ccccc2nc2c(C(=O)NCCN(C)C)cccc12	7.69
Nc1c2ccccc2nc2c(C(=O)NCCc3ccccn3)cccc12	7.03
CN(C)CCCNC(=O)c1cccc2c(N)c3ccccc3nc12	7.6
CNc1c2ccccc2nc2c(C(=O)NCCN(C)C)cccc12	7.65
Nc1c2ccccc2nc2c(C(=O)NCCN3CCOCC3)cccc12	7.58
CCCCNc1c2ccccc2nc2c(C(=O)NCCN(C)C)cccc12	7.69
CCCNc1c2ccccc2nc2c(C(=O)NCCN(C)C)cccc12	7.79
NCCNC(=O)c1cccc2c(N)c3ccccc3nc12	7.67
COCCNc1c2ccccc2nc2c(C(=O)NCCN(C)C)cccc12	7.35
CN(C)CCNC(=O)c1ccc2c(N)c3ccccc3nc2c1	7.66
Nc1c2ccccc2nc2c(C(=O)NCCNCCO)cccc12	7.73
